According to ChEMBL document CHEMBL1123309, “Esters and lactones of phenolic amino carboxylic acids: prodrugs for iron chelation” (J Med Chem, 1986):

How the values were obtained:
Mus musculus [1] = assay: BDF1 male mice were administered with 129 mg/kg intraperitoneally and percent change in iron levels was determined in Liver; format: functional; details: route intraperitoneal
Outline: (§1)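 Male BDF1 mice made iron-overloaded by transfusion of washed, heat-treated (50 °C, 30 min) canine red cells. Dosing began 2 days after the last transfusion, once daily for 7 days, in distilled water or 2% Polysorbate 80 suspension. Daily group urine was collected. Pooled feces were digested in 1 N HCl (90 °C, 30 min). Liver and spleen were homogenized in saline. Iron was measured by atomic absorption and expressed as % change vs transfused controls.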

Mus musculus [2] = assay: BDF1 male mice were administered with 129 mg/kg intraperitoneally and percent change in iron levels was determined in Spleen; format: functional; details: route intraperitoneal; outline: as §1
Mus musculus [3] = assay: BDF1 male mice were administered with 129 mg/kg intraperitoneally and number of survivors was determined out 10 tested; format: functional; details: route intraperitoneal
Outline: (§2)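 Male BDF1 mice were iron-loaded by transfusion of canine red cells. The cells were heparinised, washed twice in isotonic saline and heated at 50 °C for 30 min. Dosing started two days after the last transfusion, once daily for 7 consecutive days. Compounds were given in distilled water or as a fine aqueous suspension with Polysorbate 80 (2% final). Toxic signs were recorded daily and survivors counted per group.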

Mus musculus [4] = assay: BDF1 male mice were administered with 129 mg/kg intraperitoneally and percent change in iron levels was determined in Urine; format: functional; details: route intraperitoneal; outline: as §1
Mus musculus [5] = assay: BDF1 male mice were administered with 129 mg/kg intraperitoneally and percent change in iron levels was determined in Feces; format: functional; details: route intraperitoneal; outline: as §1
Rattus norvegicus [6] = assay: Percent change in iron levels was determined in feces using iron overload rat model where the route of administration is Intraperitoneal; format: functional
Mus musculus [7] = assay: BDF1 male mice were administered with the compound and number of survivors was determined at a dose 100 mg/kg intraperitoneal out of 10 tested; format: functional; outline: as §2
Mus musculus [8] = assay: BDF1 male mice were administered with the compound and number of survivors was determined at a dose 150 mg/kg peroral out of 10 tested; format: functional; details: route oral; outline: as §2
Rattus norvegicus [9] = assay: Percent change in iron levels was determined in feces using iron overload rat model where the route of administration is Peroral; format: functional
Mus musculus [10] = assay: BDF1 male mice were administered with 100 mg/kg po and percent change in iron levels was determined in Liver; format: functional; outline: as §1
Rattus norvegicus [11] = assay: Percent change in iron levels was determined in urine using iron overload rat model where the route of administration is Intraperitoneal; format: functional
Mus musculus [12] = assay: BDF1 male mice were administered with 100 mg/kg po and percent change in iron levels was determined in Spleen; format: functional; outline: as §1
Mus musculus [13] = assay: BDF1 male mice were administered with 150 mg/kg po and percent change in iron levels was determined in Feces; format: functional; outline: as §1
Mus musculus [14] = assay: BDF1 male mice were administered with 150 mg/kg po and percent change in iron levels was determined in Spleen; format: functional; outline: as §1
Mus musculus [15] = assay: BDF1 male mice were administered with 100 mg/kg ip and percent change in iron levels was determined in Feces; format: functional; details: route intraperitoneal; outline: as §1
Rattus norvegicus [16] = assay: Percent change in iron levels was determined in urine using iron overload rat model where the route of administration is Peroral; format: functional
Mus musculus [17] = assay: BDF1 male mice were administered with 100 mg/kg po and percent change in iron levels was determined in Feces; format: functional; outline: as §1
Mus musculus [18] = assay: BDF1 male mice were administered with 100 mg/kg ip and percent change in iron levels was determined in Spleen; format: functional; details: route intraperitoneal; outline: as §1
Mus musculus [19] = assay: BDF1 male mice were administered with 100 mg/kg ip and percent change in iron levels was determined in Liver; format: functional; details: route intraperitoneal; outline: as §1
Mus musculus [20] = assay: BDF1 male mice were administered with 100 mg/kg ip and percent change in iron levels was determined in Urine; format: functional; details: route intraperitoneal; outline: as §1
Mus musculus [21] = assay: BDF1 male mice were administered with 150 mg/kg po and percent change in iron levels was determined in Urine; format: functional; outline: as §1
Mus musculus [22] = assay: BDF1 male mice were administered with 150 mg/kg po and percent change in iron levels was determined in Liver; format: functional; outline: as §1
Mus musculus [23] = assay: BDF1 male mice were administered with 100 mg/kg po and percent change in iron levels was determined in Urine; format: functional; outline: as §1
Mus musculus [24] = assay: BDF1 male mice were administered with the compound and number of survivors was determined at a dose 100 mg/kg peroral out of 10 tested; format: functional; details: route oral; outline: as §2
Mus musculus [25] = assay: BDF1 male mice were administered with 200 mg/kg ip and percent change in iron levels was determined in Urine; format: functional; details: route intraperitoneal; outline: as §1
Mus musculus [26] = assay: BDF1 male mice were administered with 200 mg/kg poand percent change in iron levels was determined in Urine; format: functional
Outline: (§3)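 Hypertransfused male BDF1 mice (canine red cells, washed and heated at 50 °C for 30 min) were dosed orally for 7 days with compound in distilled water or a fine suspension with Polysorbate 80 (2% final). Daily group urine and pooled feces (1 N HCl digest, 90 °C, 30 min, triplicate) were collected, and liver and spleen were homogenized. Iron was measured by atomic absorption and reported as % change vs transfused control.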

Mus musculus [27] = assay: BDF1 male mice were administered with 200 mg/kg ip and percent change in iron levels was determined in Feces; format: functional; details: route intraperitoneal; outline: as §1
Mus musculus [28] = assay: BDF1 male mice were administered with 200 mg/kg po and percent change in iron levels was determined in Spleen; format: functional; outline: as §3
Mus musculus [29] = assay: BDF1 male mice were administered with 200 mg/kg po and percent change in iron levels was determined in Feces; format: functional; outline: as §3
Mus musculus [30] = assay: BDF1 male mice were administered with 200 mg/kg ip and percent change in iron levels was determined in Spleen; format: functional; details: route intraperitoneal; outline: as §1
Mus musculus [31] = assay: BDF1 male mice were administered with the compound and number of survivors was determined at a dose 200 mg/kg ip out of 10 tested; format: functional; details: route intraperitoneal; outline: as §2
Mus musculus [32] = assay: BDF1 male mice were administered with 200 mg/kg ip and percent change in iron levels was determined in Liver; format: functional; details: route intraperitoneal; outline: as §1
Mus musculus [33] = assay: BDF1 male mice were administered with the compound and number of survivors was determined at a dose 200 mg/kg peroral out of 10 tested; format: functional; details: route oral; outline: as §2
Mus musculus [34] = assay: BDF1 male mice were administered with 200 mg/kg po and percent change in iron levels was determined in Liver; format: functional; outline: as §3
Mus musculus [35] = assay: BDF1 male mice were administered with 200 mg/kg intraperitoneally and percent change in iron levels was determined in Feces; format: functional; details: route intraperitoneal; outline: as §1
Mus musculus [36] = assay: BDF1 male mice were administered with 200 mg/kg peroral and percent change in iron levels was determined in Liver; format: functional; details: route oral; outline: as §1
[37] = First order rate constant was determined in the presence of Fe(3+) Spectrophotometrically; format: ADME
Outline: (§4)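 Iron(III)-promoted hydrolysis was followed spectrophotometrically in 50% aqueous methanol with Hepes buffer at pH 7.5 and 38 °C. Ester and ferric nitrate were each 1.7 × 10⁻⁴ M. The read-out was the rise in absorbance at 480 nm. Data were fitted by nonlinear least squares for consecutive first-order processes.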

Mus musculus [38] = assay: BDF1 male mice were administered with 200 mg/kg intraperitoneally and number of survivors was determined out of 10 tested; format: functional; details: route intraperitoneal; outline: as §2
[39] = Half life was determined in the presence of Fe(III) Titrimetrically; format: ADME
Outline: (§5)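 Metal and chelator were each 5 × 10⁻⁴ M. Constant pH was held with 0.05 M NaOH. Hydrolysis rate came from base consumption, with first-order kinetics.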

Mus musculus [40] = assay: BDF1 male mice were administered with 200 mg/kg intraperitoneally and percent change in iron levels was determined in Urine; format: functional; details: route intraperitoneal; outline: as §1
[41] = Half life was determined in the presence of Fe(III) Spectrophotometrically; format: ADME; outline: as §4
Mus musculus [42] = assay: BDF1 male mice were administered with 200 mg/kg intraperitoneally and percent change in iron levels was determined in liver; format: functional; details: route intraperitoneal; outline: as §1
Mus musculus [43] = assay: BDF1 male mice were administered with 200 mg/kg intraperitoneally and percent change in iron levels was determined in Spleen; format: functional; details: route intraperitoneal; outline: as §1
Mus musculus [44] = assay: BDF1 male mice were administered with 200 mg/kg peroral and number of survivors was determined out of 10 tested; format: functional; details: route oral; outline: as §2
Mus musculus [45] = assay: BDF1 male mice were administered with 200 mg/kg peroral and percent change in iron levels was determined in Urine; format: functional; details: route oral; outline: as §3
Mus musculus [46] = assay: BDF1 male mice were administered with 200 mg/kg peroral and percent change in iron levels was determined in Spleen; format: functional; details: route oral; outline: as §3
[47] = First order rate constant was determined in the presence of Fe(3+) Titrimetrically; format: ADME; outline: as §5
Mus musculus [48] = assay: BDF1 male mice were administered with 200 mg/kg peroral and percent change in iron levels was determined in Feces; format: functional; details: route oral; outline: as §1

SMILES: O=C([O-])CN(CCN(CC(=O)[O-])c1ccccc1O)c1ccccc1O.[Li+].[Li+]
- Iron change (Mus musculus [1]): -49%
- Iron change (Mus musculus [2]): -7%
- No. of survivors (Mus musculus [3]): 9
- Iron change (Mus musculus [4]): 28%
- Iron change (Mus musculus [5]): -38%

SMILES: CCCCCOC(=O)CN(CCN(CC(=O)OCCCCC)Cc1ccccc1O)Cc1ccccc1O
- Iron change (Rattus norvegicus [6]): 114%
- No. of survivors (Mus musculus [7]): 10
- No. of survivors (Mus musculus [8]): 8
- Iron change (Rattus norvegicus [9]): 268%
- Iron change (Mus musculus [10]): -12%
- Iron change (Rattus norvegicus [11]): 215%
- Iron change (Mus musculus [12]): 12%
- Iron change (Mus musculus [13]): -69%
- Iron change (Mus musculus [14]): -11%
- Iron change (Mus musculus [15]): 24%
- Iron change (Rattus norvegicus [16]): 390%
- Iron change (Mus musculus [17]): -3%
- Iron change (Mus musculus [18]): -2%
- Iron change (Mus musculus [19]): -33%
- Iron change (Mus musculus [20]): 117%
- Iron change (Mus musculus [21]): 132%
- Iron change (Mus musculus [22]): -60%
- Iron change (Mus musculus [23]): 43%
- No. of survivors (Mus musculus [24]): 10

SMILES: CC(C)(C)OC(=O)CN(CCN(CC(=O)OC(C)(C)C)Cc1ccccc1O)Cc1ccccc1O
- Iron change (Mus musculus [25]): -1%
- Iron change (Mus musculus [26]): -27%
- Iron change (Mus musculus [27]): -1%
- Iron change (Mus musculus [28]): 5%
- Iron change (Mus musculus [29]): -13%
- Iron change (Mus musculus [30]): -5%
- No. of survivors (Mus musculus [31]): 10
- Iron change (Mus musculus [32]): 10%
- No. of survivors (Mus musculus [33]): 10
- Iron change (Mus musculus [34]): 6%

SMILES: O=C1CN(CCN2CC(=O)Oc3ccccc32)c2ccccc2O1
- Iron change (Mus musculus [35]): -65%
- Iron change (Mus musculus [36]): -56%
- 10E2 k1 [37]: 0.587 min⁻¹
- No. of survivors (Mus musculus [38]): 8
- half-life [39]: 1.19 h
- Iron change (Mus musculus [40]): 157%
- half-life [41]: 1.97 h
- Iron change (Mus musculus [42]): -68%
- Iron change (Mus musculus [43]): -17%
- No. of survivors (Mus musculus [44]): 10
- Iron change (Mus musculus [45]): 93%
- Iron change (Mus musculus [46]): -30%
- 10E2 k1 [47]: 0.97 min⁻¹
- Iron change (Mus musculus [48]): -2%
